Assays:
Format in all cases: functional
[1] = system: H4; assay: Effect on FYVE-RFP+ vesicle intensity per cell in human H4 cells after 8 hrs relative to control; parameters: concentration or dose not given beside the values
Summary of the method: (§1)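 H4 cells stably expressing FYVE-RFP (H4-FYVE), grown in DMEM with 10% FBS, penicillin/streptomycin and 2 mM L-glutamine at 37°C, 5% CO2, seeded in 96-well plates and exposed to compound. Fixed in 4% paraformaldehyde, nuclei stained with 3 μg/ml DAPI, FYVE-RFP+ vesicles quantified by high-throughput fluorescence microscopy against DMSO control. Triplicate wells, mean ± SD.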

[2] = system: H4; assay: Increase in long-lived protein degradation in human H4 cells after 24 hrs relative to control; parameters: concentration or dose not given beside the values
[3] = system: H4; assay: Increase in light chain 3-GFP+ autophagosome vesicle intensity per cell in human H4 cells at 7.2 uM after 24 hrs by high throughput fluorescence microscopy relative to control
Summary of the method: (§2)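 H4 cells stably expressing LC3-GFP were grown in DMEM with 10% FBS and 2 mM L-glutamine at 37°C, 5% CO2. They were exposed to each compound for 24 h, with DMSO as negative and rapamycin as positive control. Cells were then fixed in 4% paraformaldehyde and stained with 3 μg/ml DAPI. High-throughput fluorescence imaging scored LC3-GFP spot number, size and intensity, expressed relative to DMSO. Mean ± SD of triplicates; experiments repeated three times.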

[4] = system: H4; assay: Induction of light chain 3-GFP level in human H4 cells at 7.2 uM after 24 hrs by high throughput fluorescence microscopy relative to control
Summary of the method: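 H4 cells stably expressing LC3-GFP, grown in DMEM with 10% FBS, penicillin/streptomycin and 2 mM L-glutamine at 37°C, 5% CO2. Cells were seeded in 96-well plates and exposed to library compounds at 3–12 μM for 24 h, then fixed in 4% paraformaldehyde and stained with 3 μg/ml DAPI. LC3-GFP spot number, size and intensity were measured by high-throughput fluorescence microscopy and expressed relative to DMSO. Triplicates, mean ± SD.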

[5] = system: H4; assay: Increase in light chain 3-GFP+ autophagosome vesicle number per cell in human H4 cells at 7.2 uM after 24 hrs by high throughput fluorescence microscopy relative to control; summary of the method: as §2
[6] = system: H4; assay: Increase in light chain 3-GFP+ autophagosome vesicle area per cell in human H4 cells at 7.2 uM after 24 hrs by high throughput fluorescence microscopy relative to control
Summary of the method: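 H4 cells stably expressing LC3-GFP, seeded in 96-well plates and exposed to compound for 24 h; screening concentrations were 3–12 μM, with rapamycin 0.22 μM and bafilomycin A1 0.40 μM. Cells fixed in 4% paraformaldehyde and stained with 3 μg/ml DAPI. Number, size and intensity of LC3-GFP spots measured by high-throughput fluorescence microscopy and expressed as percent of DMSO-treated wells. Rapamycin was the positive control. Triplicate wells, mean ± SD; experiments repeated three times.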

[7] = system: H4; assay: Increase in long-lived protein degradation in human H4 cells after 2 hrs relative to control; parameters: concentration or dose not given beside the values
[8] = system: H4; assay: Effect on FYVE-RFP+ vesicle intensity per cell in human H4 cells after 4 hrs relative to control; parameters: concentration or dose not given beside the values; summary of the method: as §1
[9] = system: H4; assay: Effect on FYVE-RFP+ vesicle intensity per cell in human H4 cells after 2 hrs relative to control; parameters: concentration or dose not given beside the values; summary of the method: as §1
[10] = system: H4; assay: Increase in long-lived protein degradation in human H4 cells after 4 hrs relative to control; parameters: concentration or dose not given beside the values
[11] = system: H4; assay: Increase in long-lived protein degradation in human H4 cells after 1 hr relative to control; parameters: concentration or dose not given beside the values
[12] = system: H4; assay: Increase in light chain 3-GFP+ autophagosome vesicle area per cell in human H4 cells at 3.3 uM after 24 hrs by high throughput fluorescence microscopy relative to control
Summary of the method: (§3)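 H4 cells stably expressing LC3-GFP, seeded in 96-well plates and exposed to compound for 24 h; fixed in 4% paraformaldehyde, nuclei stained with 3 μg/ml DAPI. Automated fluorescence microscopy scored number, size and intensity of LC3-GFP spots; values expressed relative to DMSO-treated wells, rapamycin positive control. Triplicate wells, mean ± SD; experiments repeated three times.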

[13] = system: H4; assay: Induction of light chain 3-GFP level in human H4 cells at 3.3 uM after 24 hrs by high throughput fluorescence microscopy relative to control
Summary of the method: (§4)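 H4 cells stably expressing LC3-GFP, kept in DMEM/10% FBS at 37°C, 5% CO2, were seeded in 96-well plates and exposed to compound for 24 h. Cells were then fixed in 4% paraformaldehyde and stained with 3 μg/ml DAPI. Automated fluorescence microscopy scored the number, size and intensity of LC3-GFP spots. Values are percent of DMSO wells, in triplicate, mean ± SD. Rapamycin served as positive control.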

[14] = system: H4; assay: Decrease in FYVE-RFP+ vesicle intensity per cell in human H4 cells after 2 hrs relative to control; parameters: concentration or dose not given beside the values; summary of the method: as §1
[15] = system: H4; assay: Decrease in FYVE-RFP+ vesicle intensity per cell in human H4 cells after 8 hrs relative to control; parameters: concentration or dose not given beside the values; summary of the method: as §1
[16] = system: H4; assay: Increase in light chain 3-GFP+ autophagosome vesicle number per cell in human H4 cells at 3.3 uM after 24 hrs by high throughput fluorescence microscopy relative to control; summary of the method: as §3
[17] = system: H4; assay: Decrease in FYVE-RFP+ vesicle intensity per cell in human H4 cells after 4 hrs relative to control; parameters: concentration or dose not given beside the values; summary of the method: as §1
[18] = system: H4; assay: Increase in light chain 3-GFP+ autophagosome vesicle intensity per cell in human H4 cells at 3.3 uM after 24 hrs by high throughput fluorescence microscopy relative to control; summary of the method: as §3
[19] = system: H4; assay: Increase in FYVE-RFP+ vesicle intensity per cell in human H4 cells after 4 hrs relative to control; parameters: concentration or dose not given beside the values; summary of the method: as §1
[20] = system: H4; assay: Increase in light chain 3-GFP+ autophagosome vesicle number per cell in human H4 cells at 3.4 uM after 24 hrs by high throughput fluorescence microscopy relative to control; summary of the method: as §3
[21] = system: H4; assay: Increase in light chain 3-GFP+ autophagosome vesicle area per cell in human H4 cells at 3.4 uM after 24 hrs by high throughput fluorescence microscopy relative to control; summary of the method: as §3
[22] = system: H4; assay: Increase in light chain 3-GFP+ autophagosome vesicle intensity per cell in human H4 cells at 3.4 uM after 24 hrs by high throughput fluorescence microscopy relative to control; summary of the method: as §3
[23] = system: H4; assay: Increase in FYVE-RFP+ vesicle intensity per cell in human H4 cells after 2 hrs relative to control; parameters: concentration or dose not given beside the values; summary of the method: as §1
[24] = system: H4; assay: Induction of light chain 3-GFP level in human H4 cells at 3.4 uM after 24 hrs by high throughput fluorescence microscopy relative to control; summary of the method: as §4
[25] = system: H4; assay: Increase in FYVE-RFP+ vesicle intensity per cell in human H4 cells after 8 hrs relative to control; parameters: concentration or dose not given beside the values; summary of the method: as §1
[26] = system: H4; assay: Increase in light chain 3-GFP+ autophagosome vesicle area per cell in human H4 cells at 5.7 uM after 24 hrs by high throughput fluorescence microscopy relative to control; summary of the method: as §3
[27] = system: H4; assay: Increase in light chain 3-GFP+ autophagosome vesicle number per cell in human H4 cells at 5.7 uM after 24 hrs by high throughput fluorescence microscopy relative to control; summary of the method: as §4
[28] = system: H4; assay: Induction of light chain 3-GFP level in human H4 cells at 5.7 uM after 24 hrs by high throughput fluorescence microscopy relative to control; summary of the method: as §4
[29] = system: H4; assay: Increase in light chain 3-GFP+ autophagosome vesicle intensity per cell in human H4 cells at 5.7 uM after 24 hrs by high throughput fluorescence microscopy relative to control; summary of the method: as §3

| SMILES | Activity [1] [%] | Activity [2] [%] | Activity [7] [%] | Activity [8] [%] | Activity [9] [%] | Activity [10] [%] | Activity [11] [%] | also measured |
| --- | --- | --- | --- | --- | --- | --- | --- | --- |
| COC(=O)c1c(C)[nH]c(C)c1C(=O)c1ccccc1Cc1ccccc1 | 87.62 | 90.97 | 111.04 | 78.17 | 99.43 | 97.03 | 101.34 | Activity [3]: 200.83%; Activity [4]: 132.45%; Activity [5]: 161.73%; Activity [6]: 18010% |
| COc1cc2c3cc1Oc1c(OC)c(OC)cc4c1[C@@H](Cc1ccc(OC(=O)c5ccc([N+](=O)[O-])cc5)c(c1)Oc1ccc(cc1)C[C@@H]3N(C)CC2)N(C)CC4 [E6 BERBAMINE] |  | 93.45 | 91.62 |  |  | 96.53 | 100.96 | Activity [12]: 693.82%; Activity [13]: 131.16%; Activity [14]: 59.73%; Activity [15]: 58.69%; Activity [16]: 389.35%; Activity [17]: 54.54%; Activity [18]: 2447.47% |
| CO[C@@H]1C[C@@H](C[C@H]2CC[C@H](C)[C@H]([C@@H](C)C(=O)O)O2)O[C@]2(O[C@](C)([C@H]3CC[C@@](C)([C@@H]4O[C@@H]([C@H]5O[C@@](O)(CO)[C@H](C)C[C@@H]5C)C[C@@H]4C)O3)C[C@H]2C)[C@@H]1C [NIGERICIN] |  | 95.98 | 88.14 |  |  | 96.9 | 91.75 | Activity [19]: 145.4%; Activity [20]: 375.67%; Activity [21]: 551.04%; Activity [22]: 747.88%; Activity [23]: 148.43%; Activity [24]: 106.9%; Activity [25]: 140.54% |
| CC(C)(O)[C@H]1O[C@H]2CC[C@@]3(C)[C@@](O)(CC[C@H]4Cc5c([nH]c6ccccc56)[C@@]43C)C2=CC1=O [PAXILLINE] | 56.82 | 102.35 | 112.34 | 52.37 | 100.56 | 106.27 | 100.56 | Activity [26]: 185.52%; Activity [27]: 162.66%; Activity [28]: 119.79%; Activity [29]: 205.83% |

From ChEMBL document CHEMBL1145471, “Small molecule regulators of autophagy identified by an image-based high-throughput screen” (Proc Natl Acad Sci U S A, 2007)
